The text below walks through data of ChEMBL document CHEMBL3414496, “Synthesis and biological evaluation of novel 2-heteroarylimino-1,3-thiazolidin-4-ones as potential anti-tumor agents” (Eur J Med Chem, 2015).

Structures are written as SMILES. Calls of active or inactive are those of the source. The rule behind the calls is not given here.

The first experiment relates to HT-29. Put plainly: Induction of redox status changes in human HT-29 cells assessed as ROS content in presence of 1 mM ascorbic acid by DCF-DA staining based fluorescence assay (reference value: 65.7 +/- 4.7%).
Conditions: not given
`CN(C)c1ccc(/C=C2\S/C(=N\c3csc(-c4ccc(Cl)cc4)c3)NC2=O)cc1`: the Activity is 133.6%.

The subject of a further experiment is HT-29. Put plainly: Induction of ROS generation in human HT-29 cells at cytotoxic IC50 level after 4 hrs by DCF-DA staining based fluorescence assay.
Conditions: not given
The class given is functional, cell-based. In short, it runs like this: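 HT29 cells treated two days after seeding, then loaded with 50 µM DCF-DA for 15 min at 37°C. Cells trypsinized, washed and resuspended in PBS, and 30 000 cells/sample read by flow cytometry (FL-1). Expressed as % of DMSO-treated cells; […] for 1 h served as positive control. Triplicates from three independent experiments.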
Take `CN(C)c1ccc(/C=C2\S/C(=N\c3csc(-c4ccc(Cl)cc4)c3)NC2=O)cc1`: the result was Active.

The test system of the next experiment is HT-29. Put plainly: Induction of redox status changes in human HT-29 cells assessed as GSH content by fluorescence based microtiter plate method (reference value: 100%). The class given is functional.
Conditions: not given
In short, it runs like this:
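HT29 cells exposed 48 h after seeding for 24 h, then extracted into ice-cold 10% perchloric acid with 2 mM EDTA and spun at 15 000 g. GSH in the supernatant measured by a fluorescence microtiter plate method; pellet protein measured by modified Lowry. Values in nmol GSH/mg protein, shown as % of DMSO controls. Triplicates from three experiments.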
For the molecule `CN(C)c1ccc(/C=C2\S/C(=N\c3csc(-c4ccc(Cl)cc4)c3)NC2=O)cc1`, the Activity is listed as 84.6%.

A further experiment concerns HT-29. The experiment is described as follows: Induction of cell cycle arrest in human HT-29 cells assessed as accumulation at S phase by propidium iodide staining based flow cytometry (reference value: 23.9 +/- 0.3%). The class given is functional.
Conditions: not given
With `CN(C)c1ccc(/C=C2\S/C(=N\c3csc(-c4ccc(Cl)cc4)c3)NC2=O)cc1`, the Activity amounted to 14.8%.

For the next experiment, the system named is HT-29. The experiment is described as follows: Induction of nuclear fragmentation in human HT-29 cells incubated for 2 days by DAPI staining based UV fluorescent microscopy. The class given is functional, cell-based.
Conditions: not given
In short, it runs like this: (§1)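 HT29 cells in 35 mm dishes treated over two days, fixed in 70% ethanol for 5 min and rinsed with PBS. Stained with 1 µM DAPI in PBS for 15 min and imaged by UV fluorescence microscopy for nuclear morphology.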
`CN(C)c1ccc(/C=C2\S/C(=N\c3csc(-c4ccc(Cl)cc4)c3)NC2=O)cc1`: the result was Active.

Another experiment has as its system HT-29. The experiment is described as follows: Growth inhibition of human HT-29 cells at cytotoxic IC50 level after 3 days by trypan blue dye exclusion assay. In kind it is functional.
Conditions: not given
In short, it runs like this: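 HT29 cells treated 48 h after seeding, dosed daily with daily medium change over three days; drug diluted in DMSO, controls 0.1% (v/v) DMSO. Cells trypsinized, mixed 1:1 with 0.04% trypan blue, live cells counted by hematimeter. Reported as mitotic index (treated/DMSO count); triplicates from two independent experiments.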
`CN(C)c1ccc(/C=C2\S/C(=N\c3csc(-c4ccc(Cl)cc4)c3)NC2=O)cc1`: the “growth inhibition (GI)” value was determined as 90%.

A further experiment has as its system HT-29. Put plainly: Induction of autophagy in human HT-29 cells assessed as increase in beclin-1 protein expression by Western blotting method. In kind it is functional, cell-based.
Conditions: not given
In short, it runs like this:
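HT29 cells in flasks treated over two days. Total protein homogenates immunoblotted with anti-beclin-1 (1:500), with GAPDH as loading control.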
Background: Immunoblotting shows a protein as a band on a membrane.
Take `CN(C)c1ccc(/C=C2\S/C(=N\c3csc(-c4ccc(Cl)cc4)c3)NC2=O)cc1`: the result was Active.

The subject of another experiment is HT-29. The experiment is described as follows: Induction of mitochondrial membrane potential loss in human HT-29 cells incubated for 2 days by JC1 staining based UV fluorescent microscopy.
Conditions: not given
The class given is functional, cell-based. In short, it runs like this: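 HT29 cells in dishes exposed to test agents, then 1 µM JC-1 added to the medium for 15 min at 37°C. Cells washed with warm PBS and imaged by fluorescence microscopy for J-aggregates (red channel). 50 µM CCCP for 15 min served as depolarization control.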
`CN(C)c1ccc(/C=C2\S/C(=N\c3csc(-c4ccc(Cl)cc4)c3)NC2=O)cc1`: the outcome was Active.

The next experiment relates to HT-29. The experiment is described as follows: Induction of chromatin condensation in human HT-29 cells incubated for 2 days by DAPI staining based UV fluorescent microscopy. The class given is functional, cell-based.
Conditions: not given
The procedure, abridged: as §1
On to `CN(C)c1ccc(/C=C2\S/C(=N\c3csc(-c4ccc(Cl)cc4)c3)NC2=O)cc1`, for which the result was Active.

In a further experiment the test system is MDA-MB-231. Put plainly: Cytotoxicity against human MDA-MB-231 cells after 72 hrs by MTT assay. In kind it is functional, cell-based. The settings on record: MDA-MB-231, 72 h. The procedure, abridged: (§2)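 Cells seeded at 10^4/well, exposed 24 h later to graded concentrations (0.01–100 µM) for 72 h at 37°C; MTT 0.5 mg/ml for 2 h, formazan dissolved in DMSO, absorbance at 570 nm. […] Colon lines in DMEM, breast lines in RPMI, both with 10% FCS.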
Background: Tetrazolium dyes change colour on reduction, which living cells bring about.
With `CN(C)c1ccc(/C=C2\S/C(=N\c3csc(-c4ccc(Cl)cc4)c3)NC2=O)cc1`, the IC50 (usually the midpoint of a concentration-inhibition curve) stood at 800 nM.

The subject of the next experiment is HT-29. The experiment is described as follows: Induction of cell cycle arrest in human HT-29 cells assessed as accumulation at G0/G1 phase by propidium iodide staining based flow cytometry (reference value: 46.1 +/- 0.4%). The class given is functional.
Conditions: not given
For orientation: Flow cytometry measures light scatter and fluorescence of single cells or particles in a stream.
In the case of `CN(C)c1ccc(/C=C2\S/C(=N\c3csc(-c4ccc(Cl)cc4)c3)NC2=O)cc1`, the Activity was found to be 1.5%.

A further experiment relates to HT-29. The experiment is described as follows: Induction of autophagy in human HT-29 cells assessed as increase in acidic vesicles by acridine orange staining based flow cytometry. The class given is functional, cell-based.
Conditions: not given
The procedure, abridged: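 HT29 cells treated for two days with daily medium changes, stained with 1 µg/ml acridine orange for 15 min, then trypsinized and suspended in PBS. FL-3 fluorescence read by flow cytometry on 30 000 cells/sample and expressed in arbitrary units relative to DMSO-treated cells. Triplicates from three independent experiments.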
With `CN(C)c1ccc(/C=C2\S/C(=N\c3csc(-c4ccc(Cl)cc4)c3)NC2=O)cc1`, the result was Active.

A further experiment deals with HT-29. The experiment is described as follows: Induction of cell cycle arrest in human HT-29 cells assessed as accumulation at subG1 phase by propidium iodide staining based flow cytometry (reference value: 6.9 +/- 0.5%).
Conditions: not given
In kind it is functional.
As for `CN(C)c1ccc(/C=C2\S/C(=N\c3csc(-c4ccc(Cl)cc4)c3)NC2=O)cc1`, the Activity was 29%.

A further experiment deals with HT-29. The experiment is described as follows: Induction of cell cycle arrest in human HT-29 cells assessed as accumulation at G2/M phase by propidium iodide staining based flow cytometry (reference value: 30 +/- 2%).
Conditions: not given
In kind it is functional.
With `CN(C)c1ccc(/C=C2\S/C(=N\c3csc(-c4ccc(Cl)cc4)c3)NC2=O)cc1`, the Activity is reported as 83.7%.

Another experiment has as its system HT-29. The experiment is described as follows: Induction of redox status changes in human HT-29 cells assessed as RNS content by DAF-2DA staining based fluorescence assay (reference value: 100%). The class given is functional.
Conditions: not given
The procedure, abridged:
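HT29 cells treated two days after seeding, then loaded with 1 µM DAF-2DA for 30 min at 37°C. Cells trypsinized and resuspended in PBS, and 30 000 cells/sample measured by flow cytometry (FL-1). Expressed as % of DMSO-treated cells. Triplicates from three independent experiments.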
Turning to `CN(C)c1ccc(/C=C2\S/C(=N\c3csc(-c4ccc(Cl)cc4)c3)NC2=O)cc1`, the Activity is 294.4%.

The next experiment relates to HT-29. The experiment is described as follows: Induction of redox status changes in human HT-29 cells assessed as RNS content by DHR123 staining based fluorescence assay (reference value: 100%). In kind it is functional.
Conditions: not given
In short, it runs like this:
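HT29 cells treated two days after seeding, then loaded with 25 µM DHR for 20 min at 37°C. Cells trypsinized and resuspended in PBS, and 30 000 cells/sample read by flow cytometry (FL-1). Expressed as % of DMSO controls. Triplicates from three independent experiments.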
With `CN(C)c1ccc(/C=C2\S/C(=N\c3csc(-c4ccc(Cl)cc4)c3)NC2=O)cc1`, the Activity is 80.1%.

The next experiment relates to HT-29. The experiment is described as follows: Cytotoxicity against human HT-29 cells after 72 hrs by MTT assay. The settings on record: HT-29, 72 h. In kind it is functional, cell-based. In short, it runs like this:
as §2
In turn, `CN(C)c1ccc(/C=C2\S/C(=N\c3csc(-c4ccc(Cl)cc4)c3)NC2=O)cc1` showed an IC50 of 1500 nM.

Test system in a further experiment: not listed separately
Put plainly: Cytotoxicity against human HCT116 cells after 72 hrs by MTT assay. The class given is functional, cell-based. The settings on record: HCT-116, 72 h. The procedure, abridged:
as §2
The molecule `CN(C)c1ccc(/C=C2\S/C(=N\c3csc(-c4ccc(Cl)cc4)c3)NC2=O)cc1` had an IC50 of 500 nM.

A further experiment relates to MCF7. The experiment is described as follows: Cytotoxicity against human MCF7 cells after 72 hrs by MTT assay. The settings on record: MCF7, 72 h. The class given is functional, cell-based. In short, it runs like this:
as §2
As for `CN(C)c1ccc(/C=C2\S/C(=N\c3csc(-c4ccc(Cl)cc4)c3)NC2=O)cc1`, the half-maximal inhibitory concentration (IC50) amounted to 400 nM.

The subject of a further experiment is SW-620. Put plainly: Cytotoxicity against human SW620 cells after 72 hrs by MTT assay. In kind it is functional, cell-based. The settings on record: SW-620, 72 h. In short, it runs like this:
as §2
`CN(C)c1ccc(/C=C2\S/C(=N\c3csc(-c4ccc(Cl)cc4)c3)NC2=O)cc1`: the concentration for half-maximal inhibition (IC50) was 800 nM.

The subject of the next experiment is HT-29. The experiment is described as follows: Reduction in cell growth of human HT-29 cells at cytotoxic IC50 level after 3 days by trypan blue dye exclusion assay.
Conditions: not given
The class given is functional, cell-based. In short, it runs like this: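 HT29 cells treated daily from 48 h after seeding, over three days with daily medium changes, in 0.1% (v/v) DMSO vehicle. Cells trypsinised, mixed 1:1 with 0.04% trypan blue, and living cells counted by haemocytometer under microscope. Mitotic index is treated count relative to DMSO control. Triplicate determinations, two independent experiments, mean ± S.E.M.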
With `CN(C)c1ccc(/C=C2\S/C(=N\c3csc(-c4ccc(Cl)cc4)c3)NC2=O)cc1`, the inhibition entry was “Active”.

Another experiment concerns HT-29. Put plainly: Reduction in cell viability of human HT-29 cells assessed as reduction in living cell level at cytotoxic IC50 level after 24 to 48 hrs by DCF-DA and propidium iodide staining based flow cytometry. In kind it is functional.
Conditions: not given
In short, it runs like this:
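HT29 cells treated two days after seeding, then loaded together with 50 µM DCF-DA and 25 µg/mL propidium iodide for 15 min at 37°C. Cells trypsinised, washed and resuspended in PBS; 30 000 cells per sample read by flow cytometry (FL-1, FL-3). Viable cells (PI-negative, DCF-positive) given as % of total events. Triplicates, two independent experiments.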
Consider `CN(C)c1ccc(/C=C2\S/C(=N\c3csc(-c4ccc(Cl)cc4)c3)NC2=O)cc1`, for which the inhibition result is “Active”.
